Where a name gives a salt, the structure may show the parent alone.
Key:
Format in all cases: functional, cell-based
[1] = Antiproliferative activity against mouse B16-BL6 cells assessed as cell viability after 72 hrs by MTT assay; settings: B16-BL6, 72 h
In short: (§1)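 MTT viability assay. HT-1080 and B-16 BL6 were kept in Eagle's MEM, colon 26-L5 in RPMI, all with 10% FCS, 0.1% NaHCO3 and 2 mM glutamine. 2500 cells/well were attached for 24 h at 37 °C, 5% CO2, then exposed 72 h to graded concentrations (DMSO stock, final DMSO <0.1%). MTT was added for 2 h, formazan read at 540 nm, and IC50 taken from means of four wells.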

[2] = Antiproliferative activity against mouse Colon 26-L5 cells assessed as cell viability after 72 hrs by MTT assay
[3] = system: HT-1080; assay: Antiproliferative activity against human HT1080 cells assessed as cell viability after 72 hrs by MTT assay; settings: HT-1080, 72 h; in short: as §1

Compound | IC50 [1] [µM] | IC50 [2] [µM] | IC50 [3] [µM]
C=C1CC[C@@]2(OC1)O[C@H]1C[C@H]3[C@@H]4CC=C5C[C@@H](O)C[C@@H](O[C@@H]6OC[C@H](O)[C@H](O)[C@H]6O[C@@H]6O[C@@H](C)[C@H](O)[C@@H](O)[C@H]6O)[C@]5(C)[C@H]4CC[C@]3(C)[C@H]1[C@@H]2C | 41.2 | 95.3 | 42.1
C=C1CC[C@@]2(OC1)O[C@H]1C[C@H]3[C@@H]4CC=C5C[C@@H](O)C[C@@H](O[C@@H]6OC[C@H](O)[C@H](O)[C@H]6O)[C@]5(C)[C@H]4CC[C@]3(C)[C@H]1[C@@H]2C | 47.9 | 77.2 | 40
C=C(CCC1=C(C)[C@H]2[C@H](C[C@H]3[C@@H]4CC=C5C[C@@H](O)C[C@@H](O[C@@H]6OC[C@H](O)[C@H](O)[C@H]6O[C@@H]6O[C@@H](C)[C@H](O)[C@@H](O)[C@H]6O)[C@]5(C)[C@H]4CC[C@@]32C)O1)CO[C@@H]1O[C@H](CO)[C@@H](O)[C@H](O)[C@H]1O | > 100 | > 100 | > 100
C=C1CO[C@@]2(O[C@H]3C[C@H]4[C@@H]5CC=C6C[C@@H](O)C[C@@H](O[C@@H]7OC[C@H](O)[C@H](O)[C@H]7O[C@@H]7O[C@@H](C)[C@H](OC(C)=O)[C@@H](OC(C)=O)[C@H]7OC(C)=O)[C@]6(C)[C@H]5CC[C@]4(C)[C@H]3[C@@H]2C)[C@@H](O)[C@H]1O[C@@H]1O[C@H](C)[C@H](O)[C@H](O)[C@H]1O | 20.9 | 30.2 | 3.8
C=C1CO[C@@]2(O[C@H]3C[C@H]4[C@@H]5CC=C6C[C@@H](O)C[C@@H](O[C@@H]7OC[C@H](O)[C@H](O)[C@H]7O[C@@H]7O[C@@H](C)[C@H](O)[C@@H](O)[C@H]7O)[C@]6(C)[C@H]5CC[C@]4(C)[C@H]3[C@@H]2C)[C@@H](O)[C@H]1O | 4.2 | 5.3 | 56.5
C=C1CO[C@@]2(O[C@H]3C[C@H]4[C@@H]5CC=C6C[C@@H](O)C[C@@H](O[C@@H]7OC[C@H](O)[C@H](O[C@@H]8OC[C@@H](O)[C@H](O)[C@H]8O)[C@H]7O[C@@H]7O[C@@H](C)[C@H](OC(C)=O)[C@@H](OC(C)=O)[C@H]7OC(C)=O)[C@]6(C)[C@H]5CC[C@]4(C)[C@H]3[C@@H]2C)[C@@H](O)[C@H]1O[C@@H]1O[C@H](C)[C@H](O)[C@H](O)[C@H]1O | 11.9 | 22.1 | 0.6
C=C1CO[C@@]2(O[C@H]3C[C@H]4[C@@H]5CC=C6C[C@@H](O)C[C@@H](O[C@@H]7OC[C@H](O)[C@H](O[C@@H]8OC[C@@H](O)[C@H](O)[C@H]8O)[C@H]7O[C@@H]7O[C@@H](C)[C@H](OC(C)=O)[C@@H](OC(C)=O)[C@H]7OC(C)=O)[C@]6(C)[C@H]5CC[C@]4(C)[C@H]3[C@@H]2C)[C@@H](O)[C@H]1O | 28.4 | 76.6 | 11.1
CC1CC[C@@]2(OC1)O[C@H]1C[C@@]3(O)[C@@H]4CC=C5C[C@@H](O)C[C@@H](O)[C@]5(C)[C@H]4CC[C@]3(C)[C@@]1(O)[C@@H]2C (mixture of isomers) [(25R,S)-NAMOGENIN A] | > 100 | > 100 | > 100
CC1CC[C@@]2(OC1)O[C@H]1C[C@@]3(O)[C@@H]4CC=C5C[C@@H](O)C[C@@H](O)[C@]5(C)[C@H]4CC[C@]3(C)[C@H]1[C@@H]2C (single isomer, unassigned) [NAMOGENIN B] | > 100 | > 100 | > 100
COc1cccc2c1C(=O)c1c(O)c3c(c(O)c1C2=O)C[C@@](O)(C(=O)CO)C[C@@H]3O[C@H]1C[C@H](N)[C@H](O)[C@H](C)O1 [DOXORUBICIN HYDROCHLORIDE] | 0.2 | – | 0.2
O=c1[nH]cc(F)c(=O)[nH]1 [FLUOROURACIL] | 0.6 | 0.5 | 1.5
C=C1CC[C@@]2(OC1)O[C@H]1C[C@@]3(O)[C@@H]4CC=C5C[C@@H](O)C[C@@H](O)[C@]5(C)[C@H]4CC[C@]3(C)[C@@]1(O)[C@@H]2C [NAMOGENIN C] | > 100 | > 100 | > 100
C=C1CO[C@@]2(O[C@H]3C[C@H]4[C@@H]5CC=C6C[C@@H](O)C[C@@H](O[C@@H]7OC[C@H](O)[C@H](O[C@@H]8OC[C@@H](O)[C@H](OC(C)=O)[C@H]8O)[C@H]7O[C@@H]7O[C@@H](C)[C@H](OC(C)=O)[C@@H](OC(C)=O)[C@H]7OC(C)=O)[C@]6(C)[C@H]5CC[C@]4(C)[C@H]3[C@@H]2C)[C@@H](O)[C@H]1O[C@@H]1O[C@H](C)[C@H](O)[C@H](O)[C@H]1O [NAMONIN A] | 9.7 | 26.6 | 0.2
C=C1CO[C@@]2(O[C@H]3C[C@H]4[C@@H]5CC=C6C[C@@H](O)C[C@@H](O[C@@H]7OC[C@H](O)[C@H](O[C@@H]8OC[C@@H](OC(C)=O)[C@H](O)[C@H]8O)[C@H]7O[C@@H]7O[C@@H](C)[C@H](OC(C)=O)[C@@H](OC(C)=O)[C@H]7OC(C)=O)[C@]6(C)[C@H]5CC[C@]4(C)[C@H]3[C@@H]2C)[C@@H](O)[C@H]1O[C@@H]1O[C@H](C)[C@H](O)[C@H](O)[C@H]1O [NAMONIN B] | 11.8 | 27.7 | 0.3
C=C1CO[C@@]2(O[C@H]3C[C@H]4[C@@H]5CC=C6C[C@@H](O)C[C@@H](O[C@@H]7OC[C@H](O)[C@H](O)[C@H]7O[C@@H]7O[C@@H](C)[C@H](O)[C@@H](O)[C@H]7O)[C@]6(C)[C@H]5CC[C@]4(C)[C@H]3[C@@H]2C)[C@@H](O)[C@H]1O[C@@H]1O[C@H](C)[C@H](O)[C@H](O)[C@H]1O [NAMONIN C] | > 100 | > 100 | 27.7
C=C1CO[C@@]2(O[C@H]3C[C@H]4[C@@H]5CC=C6C[C@@H](O)C[C@@H](O[C@@H]7OC[C@H](O)[C@H](O)[C@H]7O[C@@H]7O[C@@H](C)[C@H](OC(C)=O)[C@@H](O)[C@H]7O)[C@]6(C)[C@H]5CC[C@]4(C)[C@H]3[C@@H]2C)[C@@H](O)[C@H]1O[C@@H]1O[C@H](C)[C@H](O)[C@H](O)[C@H]1O [NAMONIN D] | 42.4 | 97.4 | 21.6
CC(=O)O[C@H]1CO[C@@H](O[C@@H]2C[C@H](O)CC3=CC[C@H]4[C@@H]5C[C@@H]6OC(CC[C@@H](C)CO[C@@H]7O[C@H](CO)[C@@H](O)[C@H](O)[C@H]7O)=C(C)[C@@H]6[C@@]5(C)CC[C@@H]4[C@]32C)[C@H](O[C@@H]2O[C@@H](C)[C@H](O)[C@@H](O)[C@H]2O)[C@H]1O[C@@H]1OC[C@@H](O)[C@H](O)[C@H]1O [NAMONIN E] | > 100 | > 100 | 21.8
